In ChEMBL document CHEMBL4257448, “Deciphering the origins of molecular toxicity of combretastatin A4 and its glycoconjugates: interactions with major drug transporters and their safety profiles in vitro and in vivo” (Medchemcomm, 2017):
pIC50: −log10 of the molar value. Values after ≈ are worked out from the molar mass of the structure shown.

Legend:
Mus musculus = assay: Ratio of compound MTD to CA4 MTD in ip dosed DBA/2 mouse assessed as reduction in 15% body weight administered as daily dose for 3 days; format: ADME, organism-based; conditions: in vivo, 72 h
[1] = Aqueous solubility of the compound after 1 hrs by HPLC-UV method; format: physicochemical; conditions: deionized water
Outline: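 Shaken in tubes at 25 °C for 1 h, protected from light, then filtered through 0.2 μm filters; filtrate diluted in deionized water and quantified by reversed-phase HPLC-UV (C18 column, room temperature, methanol/water 70:30 v/v, 1.0 mL min−1).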

HT-29 [2] = assay: […] for human HT-29 cells assessed as reduction in cell viability after 72 hrs by MTT assay; format: functional
Outline: (§1)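 HT29 cells were cultured in RPMI-1640 with glutamine and 10% FBS, seeded at 2000–7500 cells/well, and exposed for 72 h to drug in DMSO (final DMSO <0.1%). MTT was added at 0.83 mg mL−1 final and incubated overnight, then cells were lysed in SDS/HCl and read at 570 nm. Survival was expressed as percent of drug-free control; five replicate wells.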

[3] = Toxicity in ip dosed DBA/2 mouse assessed as reduction in 15% body weight administered as daily dose for 3 days; format: organism-based; conditions: in vivo
Outline: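 Adult male DBA/2 mice were dosed i.p. at 10 mL kg−1, with 5 per group. Controls (n = 8) received saline. MTD was the dose allowing 15% median body-weight loss with no toxic deaths or marked change in general signs within 3 days.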

[4] = Cytotoxicity against HEK293FT cells expressing GLUT1 assessed as reduction in cell viability up to 20 uM; format: cell-based; conditions: human
HT-29 [5] = assay: Cytotoxicity against human HT-29 cells assessed as reduction in cell viability after 72 hrs by MTT assay; format: functional, cell-based; conditions: HT-29, 72 h; outline: as §1
[6] = Cytotoxicity against HEK293FT cells assessed as reduction in cell viability up to 20 uM; format: cell-based; conditions: human
[7] = Ratio of CA4 aqueous solubility to test compound aqueous solubility; format: physicochemical; conditions: buffer

| SMILES | Ratio (Mus musculus) | solubility at 1 h [1] | Ratio IC50 (HT-29 [2]) | MTD at 72 h [3] | Activity [4] | pIC50 (HT-29 [5]) | Activity [6] | Ratio [7] |
| --- | --- | --- | --- | --- | --- | --- | --- | --- |
| COc1ccc(/C=C\c2cc(OC)c(OC)c(OC)c2)cc1O[C@H]1O[C@H](CO)[C@@H](O)[C@H](O)[C@@H]1O | 16 | 5890 µg/mL (≈ 12.3 mM) | 15.89 | 400 mg/kg | Toxic | 4.94 | Toxic | 1963 |
| COc1ccc(/C=C\c2cc(OC)c(OC)c(OC)c2)cc1O[C@@H]1O[C@H](CO)[C@H](O)[C@H](O)[C@H]1O | 34 | 2560 µg/mL (≈ 5.35 mM) | 54.61 | 550 mg/kg | Toxic | 4.41 | Toxic | 853 |
